According to ChEMBL document CHEMBL5344479, “N-Arylsulfonamide-based adenosine analogues to target RNA cap N7-methyltransferase nsp14 of SARS-CoV-2” (RSC Med Chem, 2024):

Columns and labels:
[1] = biological target: Replicase polyprotein 1ab (Severe acute respiratory syndrome coronavirus 2) (UniProt P0DTD1); assay: Inhibition of N-terminal hexa-histidine tagged recombinant SARS-CoV-2 nsp14 RNA cap N7-methyltransferase activity expressed in Escherichia coli C2566 assessed as residual enzyme activity using GpppAC4 synthetic RNA and [3H]-SAM as substrate at 50 uM incubated for 30 mins by filter binding assay based liquid scintillation counter analysis relative to control
In short: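 Recombinant nsp14 (10 nM), purified by cobalt IMAC and size exclusion, was premixed with compound at 50 µM (2.5% final DMSO). Then 0.7 µM GpppAC4 RNA, 1.9 µM SAM and 0.1 µM 3H-SAM were added in 40 mM Tris-HCl pH 8.0, 1 mM DTT, 1 mM MgCl2. After 30 min at 30 °C, reactions were stopped by 10-fold ice-cold water dilution, DEAE-filtered, washed and scintillation-counted.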

[2] = biological target: Replicase polyprotein 1ab (Severe acute respiratory syndrome coronavirus 2, UniProt P0DTD1); assay: Inhibition of N-terminal hexa-histidine tagged recombinant SARS-CoV-2 nsp14 RNA cap N7-methyltransferase activity expressed in Escherichia coli C2566 using GpppAC4 synthetic RNA and [3H]-SAM as substrate incubated for 30 mins by filter binding assay based liquid scintillation counter analysis

| Structure (SMILES) | Activity [1] [%] | IC50 [2] [µM] |
| --- | --- | --- |
| CCN(CCNS(=O)(=O)c1ccc(C#N)cc1)C[C@H]1O[C@@H](n2cnc3c(N)ncnc32)[C@H](O)[C@@H]1O | 67 | – |
| Nc1ncnc2c1ncn2[C@@H]1O[C@H](CS(=O)(=O)CCNS(=O)(=O)c2ccc(C(F)(F)F)cc2)[C@@H](O)[C@H]1O | 37 | 38.4 |
| Nc1ncnc2c1ncn2[C@@H]1O[C@H](Cn2cc(CNS(=O)(=O)c3ccccc3)nn2)[C@@H](O)[C@H]1O | 59 | – |
| Nc1ncnc2c1ncn2[C@@H]1O[C@H](Cn2cc(CNS(=O)(=O)c3ccc(C(F)(F)F)cc3)nn2)[C@@H](O)[C@H]1O | 81 | – |
| Nc1ncnc2c1ncn2[C@@H]1O[C@H](CSCCNS(=O)(=O)c2ccc([N+](=O)[O-])cc2)[C@@H](O)[C@H]1O | 9 | 4.7 |
| CCN(CCNS(=O)(=O)c1ccccc1)C[C@H]1O[C@@H](n2cnc3c(N)ncnc32)[C@H](O)[C@@H]1O | 87 | – |
| Nc1ncnc2c1ncn2[C@@H]1O[C@H](CS(=O)(=O)CCNS(=O)(=O)c2ccc([N+](=O)[O-])cc2)[C@@H](O)[C@H]1O | 27 | 27.4 |
| N#Cc1ccc(S(=O)(=O)NCCS(=O)(=O)C[C@H]2O[C@@H](n3cnc4c(N)ncnc43)[C@H](O)[C@@H]2O)cc1 | 42 | 52.4 |
| CCN(Cc1cn(C[C@H]2O[C@@H](n3cnc4c(N)ncnc43)[C@H](O)[C@@H]2O)nn1)S(=O)(=O)c1ccc(F)cc1 | 93 | – |
| N#Cc1ccc(S(=O)(=O)NCCSC[C@H]2O[C@@H](n3cnc4c(N)ncnc43)[C@H](O)[C@@H]2O)cc1 | 21 | 15.6 |
| Cc1cccc(S(=O)(=O)NCc2cn(C[C@H]3O[C@@H](n4cnc5c(N)ncnc54)[C@H](O)[C@@H]3O)nn2)c1 | 82 | – |
| CCN(Cc1cn(C[C@H]2O[C@@H](n3cnc4c(N)ncnc43)[C@H](O)[C@@H]2O)nn1)S(=O)(=O)c1ccc(C(F)(F)F)cc1 | 47 | – |
| CCN(Cc1cn(C[C@H]2O[C@@H](n3cnc4c(N)ncnc43)[C@H](O)[C@@H]2O)nn1)S(=O)(=O)c1ccccc1 | 84 | – |
| Nc1ncnc2c1ncn2[C@@H]1O[C@H](CSCCNS(=O)(=O)c2ccc(C(F)(F)F)cc2)[C@@H](O)[C@H]1O | 7 | 7.3 |
| Nc1ncnc2c1ncn2[C@@H]1O[C@H](CSCCNS(=O)(=O)c2ccc(Cl)cc2[N+](=O)[O-])[C@@H](O)[C@H]1O | 2 | 0.9 |
| Nc1ncnc2c1ncn2[C@@H]1O[C@H](CS(=O)(=O)CCNS(=O)(=O)c2ccccc2)[C@@H](O)[C@H]1O | 48 | 23.3 |

| Structure (SMILES) | Activity [1] [%] | IC50 [2] [µM] |
| --- | --- | --- |
| Nc1ncnc2c1ncn2[C@@H]1O[C@H](Cn2cc(CNS(=O)(=O)c3ccc(Cl)cc3)nn2)[C@@H](O)[C@H]1O | 72 | – |
| CCN(Cc1cn(C[C@H]2O[C@@H](n3cnc4c(N)ncnc43)[C@H](O)[C@@H]2O)nn1)S(=O)(=O)c1ccc(C)cc1 | 59 | – |
| Nc1ncnc2c1ncn2[C@@H]1O[C@H](CSCCNS(=O)(=O)c2ccccc2[N+](=O)[O-])[C@@H](O)[C@H]1O | 0 | 2.04 |
| Nc1ncnc2c1ncn2[C@@H]1O[C@H](Cn2cc(CNS(=O)(=O)c3ccc(F)cc3)nn2)[C@@H](O)[C@H]1O | 91 | – |
| CCN(CCNS(=O)(=O)c1ccc(C(F)(F)F)cc1)C[C@H]1O[C@@H](n2cnc3c(N)ncnc32)[C@H](O)[C@@H]1O | 83 | – |
| COc1ccc(S(=O)(=O)NCc2cn(C[C@H]3O[C@@H](n4cnc5c(N)ncnc54)[C@H](O)[C@@H]3O)nn2)cc1 | 63 | – |
| CCN(CCNS(=O)(=O)c1ccc([N+](=O)[O-])cc1)C[C@H]1O[C@@H](n2cnc3c(N)ncnc32)[C@H](O)[C@@H]1O | 57 | – |
| CCN(CCNS(=O)(=O)c1ccc(C)cc1)C[C@H]1O[C@@H](n2cnc3c(N)ncnc32)[C@H](O)[C@@H]1O | 66 | – |
| Nc1ncnc2c1ncn2[C@@H]1O[C@H](CSCCNS(=O)(=O)c2ccccc2)[C@@H](O)[C@H]1O | 13 | 4.6 |
| CCN(Cc1cn(C[C@H]2O[C@@H](n3cnc4c(N)ncnc43)[C@H](O)[C@@H]2O)nn1)S(=O)(=O)c1ccc(Cl)cc1 | 69 | – |
| COc1ccc(S(=O)(=O)NCCSC[C@H]2O[C@@H](n3cnc4c(N)ncnc43)[C@H](O)[C@@H]2O)c([N+](=O)[O-])c1 | 0 | 0.9 |
| CCN(Cc1cn(C[C@H]2O[C@@H](n3cnc4c(N)ncnc43)[C@H](O)[C@@H]2O)nn1)S(=O)(=O)c1ccc(OC)cc1 | 60 | – |
| Cc1ccc(S(=O)(=O)NCCSC[C@H]2O[C@@H](n3cnc4c(N)ncnc43)[C@H](O)[C@@H]2O)cc1 | 10 | 2.2 |
| Cc1ccc(S(=O)(=O)NCCS(=O)(=O)C[C@H]2O[C@@H](n3cnc4c(N)ncnc43)[C@H](O)[C@@H]2O)cc1 | 38 | 49 |
| Cc1ccc(S(=O)(=O)NCc2cn(C[C@H]3O[C@@H](n4cnc5c(N)ncnc54)[C@H](O)[C@@H]3O)nn2)cc1 | 50 | – |
